# Results from ChEMBL document CHEMBL1641364, “Synthesis of truncated analogues of the iNKT cell agonist, α-galactosyl ceramide (KRN7000), and their biological evaluation” (Bioorg Med Chem, 2011).
# The source made the active and inactive calls. No cut-off for these calls is given here.
# Columns and labels:
# Format in all cases: cell-based
# [1] = target: T1, Antigen-presenting glycoprotein CD1d (Homo sapiens) (UniProt P15813); experiment: Binding affinity to C1R-hCD1d expressed in human B cells assessed as activation of IL-4 release in human iNKT cells upto 100 ng/ml after 36 hrs by ELISA
# T1 sequence (whole entry): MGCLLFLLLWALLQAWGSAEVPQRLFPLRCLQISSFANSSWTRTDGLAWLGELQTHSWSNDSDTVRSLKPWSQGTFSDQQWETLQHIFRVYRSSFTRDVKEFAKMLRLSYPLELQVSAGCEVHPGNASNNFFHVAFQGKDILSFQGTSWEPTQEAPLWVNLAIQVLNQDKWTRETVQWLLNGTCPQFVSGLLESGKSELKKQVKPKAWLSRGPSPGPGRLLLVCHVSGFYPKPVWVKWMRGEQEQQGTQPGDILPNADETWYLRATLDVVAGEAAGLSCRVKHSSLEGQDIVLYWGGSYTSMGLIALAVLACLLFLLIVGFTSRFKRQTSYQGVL
# How it was run: (§1)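 C1R cells expressing human CD1d were pulsed with lipid at a range of concentrations. 5 × 10⁴ pulsed targets were co-cultured with 2 × 10⁴ human iNKT line cells at 37 °C for 36 h. IFN-γ and IL-4 in the harvested supernatants were quantified by ELISA, and IFN-γ/IL-4 and IL-4/IFN-γ ratios were derived from these values.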
# [2] = target: T1, Antigen-presenting glycoprotein CD1d (Homo sapiens); experiment: Binding affinity to C1R-hCD1d expressed in human B cells assessed as increase in Th2 cytokine release in mouse iNKT cells upto 100 ng/ml after 36 hrs by ELISA
# [3] = target: T1, Antigen-presenting glycoprotein CD1d (Homo sapiens); experiment: Binding affinity to C1R-hCD1d expressed in human B cells assessed as increase in Th1 cytokine release in mouse iNKT cells upto 100 ng/ml after 36 hrs by ELISA
# [4] = target: T1, Antigen-presenting glycoprotein CD1d (Homo sapiens); experiment: Binding affinity to C1R-hCD1d expressed in human B cells assessed as increase in IFN-gamma/IL4 ratio in mouse iNKT cells upto 100 ng/ml after 36 hrs by ELISA
# [5] = target: T1, Antigen-presenting glycoprotein CD1d (Homo sapiens); experiment: Binding affinity to C1R-hCD1d expressed in human B cells assessed as activation of IFN-gamma release in human iNKT cells upto 100 ng/ml after 36 hrs by ELISA; how it was run: as §1
# [6] = target: T1, Antigen-presenting glycoprotein CD1d (Homo sapiens); experiment: Binding affinity to C1R-hCD1d expressed in human B cells assessed as change in IFN-gamma/IL4 ratio in human iNKT cells upto 100 ng/ml after 36 hrs by ELISA; how it was run: as §1
Compound,Activity [1],Activity [2],Activity [3],Activity [4],Activity [5],Activity [6]
CCCCCCCCCCCCCCCCCCCCCCCCCC(=O)N[C@@H](CO[C@H]1O[C@H](CO)[C@H](O)[C@H](O)[C@H]1O)[C@H](O)[C@H](O)CCCCC,Active,Active,Active,Active,Active,inactive
CCCCC/C=C\C/C=C\CCCCCCCCCC(=O)N[C@@H](CO[C@H]1O[C@H](CO)[C@H](O)[C@H](O)[C@H]1O)[C@H](O)[C@H](O)CCCCCCCCCCCCCC,,Active,Active,Active,,inactive

# Now from value to compound:
Activity [1],Activity [2],Activity [3],Activity [4],Activity [5],Activity [6],Compound
Active,Active,Active,Active,Active,inactive,CCCCCCCCCCCCCCCCCCCCCCCCCC(=O)N[C@@H](CO[C@H]1O[C@H](CO)[C@H](O)[C@H](O)[C@H]1O)[C@H](O)[C@H](O)CCCCCCCC
Active,Active,Active,Active,Active,inactive,CCCCCCCCCCCCCCCCCCCCCCCCCC(=O)N[C@@H](CO[C@H]1O[C@H](CO)[C@H](O)[C@H](O)[C@H]1O)[C@H](O)[C@H](O)CCCCCCCCCCC
Active,,Active,Active,Active,inactive,CCCCCCCCCCCCCCCCCCCCCCCCCC(=O)N[C@@H](CO[C@H]1O[C@H](CO)[C@H](O)[C@H](O)[C@H]1O)[C@H](O)[C@H](O)CCCCCCCCCCCCCC
